Experimental data collected from several papers.
Lines come from different studies, so protocols differ.
mraY: mraY (Staphylococcus aureus, UniProt Q2FZ93)
DCLK3: Serine/threonine-protein kinase DCLK3 (DCLK3, Homo sapiens, UniProt Q9C098)
TSSK1B: Testis-specific serine/threonine-protein kinase 1 (TSSK1B, Homo sapiens, UniProt Q9BXA7)
BDKRB1: B1 bradykinin receptor (BDKRB1, Homo sapiens, UniProt P46663)

SMILES	target	assay	system	setting	measurement	result
C[C@]1(O)CCCN(c2nc(Nc3ccc(S(=O)(=O)N[C@H]4CC[C@H](CN5CCN(c6ccc(C7CCC(=O)NC7=O)cc6F)CC5)CC4)cc3Cl)ncc2C(F)(F)F)C1 (stereo partly shown)	Aurora kinase C (AURKC, Homo sapiens, UniProt Q9UQB9)	binding, competition with immobilised ligand	–	1 µM	remaining binding	99%
CCCCCCC#Cc1cncc(-c2nnc(SCc3ccc([N+](=O)[O-])cc3)n2CCCN)c1	mraY	cell-free assay, inhibitor	–	250 µM	inhibition	82%
C1=C/COCc2cc(ccc2OCCN2CCCC2)Nc2nccc(n2)-c2cccc(c2)COC/1	Activin receptor type-2B (ACVR2B, Homo sapiens, UniProt Q13705)	binding	–	0.1 µM	remaining binding	63%
Cc1n[nH]c2ccc3nc(-c4ccc(C(=O)NCCN(C)C)cc4F)c4c(c3c12)CCCC4	Receptor-type tyrosine-protein kinase FLT3 (FLT3, Homo sapiens, UniProt P36888, ITD)	enzyme activity, inhibitor, radiometric	–	0.5 µM	remaining activity	13%
Cc1cc(S(=O)(=O)N[C@H]2CC[C@H](CN3CCN(c4ccc(C5CCC(=O)NC5=O)cc4F)CC3)CC2)ccc1Nc1ncc(C(F)(F)F)c(N2CCC[C@](C)(O)C2)n1 (stereo partly shown)	DCLK3	binding, competition with immobilised ligand	–	1 µM	remaining binding	28%
CCCCCCC#Cc1cncc(-c2nnc(SCc3ccc(Cl)cc3)n2CCCN)c1	mraY	cell-free assay, inhibitor	–	250 µM	inhibition	34%
N#Cc1ccc(NC(=O)Nc2ccccc2)cc1	TSSK1B	cell-free assay, competition with immobilised ligand	–	25 µM	remaining binding	83%
NC/C(=C\F)COc1cccc(Cn2c(=S)[nH]c(=O)c3[nH]cnc32)c1	BDKRB1	ligand displacement, radioligand	–	10 µM	inhibition	< 50%
COc1ccc2oc(-c3ccc4nc(N)oc4c3)c/c(=N\c3ccccc3NC(=O)CCN)c2c1	TSSK1B	binding	–	1 µM	remaining binding	100%
CCN1/C(=C/C(C)=O)Sc2ccc(F)cc21	BDKRB1	ligand displacement, radioligand	–	10 µM	inhibition	0%
CNS(=O)(=O)c1ccc(Nc2ncc(C(F)(F)F)c(N3CCC[C@](C)(O)C3)n2)c(C)c1	DCLK3	binding, competition with immobilised ligand	–	1 µM	remaining binding	41%
CCCCCCC#Cc1cncc(-c2nnc(SCc3ccc([N+](=O)[O-])o3)n2CCO)c1	mraY	cell-free assay, inhibitor	–	250 µM	inhibition	61%
Cc1cc(-c2ccnc3[nH]cc(F)c23)cc(F)c1[C@@]1(O)[C@H](C)CN(C2CCS(=O)(=O)CC2)C[C@@H]1C	Rho-associated protein kinase 1 (ROCK1, Homo sapiens, UniProt Q13464)	enzyme activity, inhibitor	–	15 nM	remaining activity	31.3%
CCCCC(=O)Nc1ccc(-c2ccc3ncn(CCC)c(=O)c3c2)cn1	Atypical kinase COQ8B, mitochondrial (COQ8B, Homo sapiens, UniProt Q96D53)	binding, competition with immobilised ligand	–	0.5 µM	remaining binding	99%
C[C@]1(O)CCCN(c2nc(Nc3ccc(S(=O)(=O)N[C@H]4CC[C@H](CN5CCN(c6ccc(C7CCC(=O)NC7=O)cc6F)CC5)CC4)cc3F)ncc2C(F)(F)F)C1 (stereo partly shown)	BMP-2-inducible protein kinase (BMP2K, Homo sapiens, UniProt Q9NSY1)	binding, competition with immobilised ligand	–	1 µM	remaining binding	74%
CSCC[C@H](NC(C)=O)C(=O)N[C@@H](CC(=O)O)C(=O)N[C@@H](Cc1ccccc1)C(N)=O	Gastrin/cholecystokinin type B receptor (CCKBR, Homo sapiens, UniProt P32239)	β-arrestin recruitment, agonist	HTLA	–	Emax	38.1%
